From PubChem
CSN inh – CSN deneddylation inhibition; inhibition, % at 12.5 µM; Q92905; hit rate 0.38% among 360,000; Purified CSN, SCF-Nedd8-OG deneddylation, fluorescence polarization;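 active means pattern-corrected inhibition above about 35%, with an unprinted fluorescence ratio check between 0.5 and 1.5, limit read from the data, passing the limit was not always enough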;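 further: 0% = enzyme with substrate and 100% = substrate without enzyme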
Target sequence (Q92905 whole entry, looked up, one chain of several): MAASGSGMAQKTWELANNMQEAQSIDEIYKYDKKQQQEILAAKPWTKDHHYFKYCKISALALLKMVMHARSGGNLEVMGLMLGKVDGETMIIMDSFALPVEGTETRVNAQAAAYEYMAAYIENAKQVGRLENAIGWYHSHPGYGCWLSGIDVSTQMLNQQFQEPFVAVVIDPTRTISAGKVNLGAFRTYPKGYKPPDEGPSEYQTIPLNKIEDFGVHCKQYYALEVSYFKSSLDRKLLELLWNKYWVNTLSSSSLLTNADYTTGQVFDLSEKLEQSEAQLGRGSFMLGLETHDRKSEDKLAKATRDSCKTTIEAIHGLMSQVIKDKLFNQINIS
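assay system = purified human Csn5 enzyme expressed in HEK293T cells | amount = 0.24 nM enzyme | buffer or medium = Tris/NaCl/DTT buffer, pH 7.5 | reagent = 10 nM SCFSkp2-Nedd8OG | compound = one concentration, 12.5 µM, 0.25% DMSO | times = 90 min reaction at room temperature | signal = FP | read-out basis = % inhibition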
Rpn11 block – blocks the human proteasome subunit Rpn11; O00487; human 26S proteasome, Ub4-pepOG fluorescence polarization; 20S core pre-blocked with epoxomicin; inhibition, % at 20 µM; hit rate 0.59% among 360,000;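 active means inhibition at 20 µM, scaled to each plate's controls, above about 33%, limit read from the data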
Target sequence (O00487 whole entry, looked up): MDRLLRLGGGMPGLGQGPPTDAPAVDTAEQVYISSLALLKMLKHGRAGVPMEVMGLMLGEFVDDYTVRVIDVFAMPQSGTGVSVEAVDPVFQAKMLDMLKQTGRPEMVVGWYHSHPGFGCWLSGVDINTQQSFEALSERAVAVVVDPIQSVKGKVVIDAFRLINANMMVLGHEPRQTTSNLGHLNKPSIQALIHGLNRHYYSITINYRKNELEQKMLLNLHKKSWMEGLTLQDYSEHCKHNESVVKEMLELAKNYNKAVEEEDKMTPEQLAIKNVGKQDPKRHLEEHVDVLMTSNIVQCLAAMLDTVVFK
TPT1 inhibitor – blocks Candida albicans tRNA 2'-phosphotransferase. inhibition, % at 5 µM. hit rate 0.81% among 300,000. recombinant caTPT1, FP RNA substrate dephosphorylation;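 active means inhibition above the mean of all tested compounds plus 3 SD, set per screening campaign, cut at about 24% in these data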;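 further: plate controls were DMSO alone for no effect and ferristatin control at 100 nM for full effect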
IDE act – IDE (human) activation, cell-based; P14735; HEK cells, FAbeta-B cleavage, fluorescence polarization; 0% vehicle, 100% cell-free pure enzyme wells; activation, % at 5.96 µM; hit rate 0.073% among 340,000;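 active means activation above the mean of all tested compounds plus 3 SD, set per screening campaign, cut at about 17% in these data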
IDE inh – cellular human IDE inhibition. P14735. HEK cells, FAbetaB cleavage, fluorescence polarization. hit rate 0.41% among 320,000. inhibition, % at 5.59 µM;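 active means percent inhibition above the average of all tested compounds plus 3 SD, set per screening campaign, cut at about 16% in these data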;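 further: IDE supplied by intact live HEK cells; FP after avidin binding of uncleaved biotin substrate so inhibition keeps polarization high; 0% = DMSO wells and 100% = 60 µM reference IDE inhibitor Ii1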
HNF4A DNA FP – change in binding of human HNF4 alpha to DNA. P41235. HNF4a-FITC DNA binding, fluorescence polarization, 1 h. activity change, % at 10 µM. hit rate 0.3% among 360,000; in the data active means activity change above about 30%, passing the limit was not always enough
IDE cell inh cf – cellular human IDE inhibition, confirmation; shares compounds with IDE inh; hit rate 51% among 1,200; HEK cells, FAbetaB cleavage, fluorescence polarization; inhibition, % at 5.59 µM;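 active means mean inhibition across triplicate wells above the cutoff set by the earlier primary insulin-degrading enzyme screen, cut at about 16% in these data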;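 further: 0% = DMSO wells and 100% = 60 µM reference IDE inhibitor Ii1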
HEK293 tox – kills HEK cells in IDE inhibitor counter-screen; AID 449730; HEK293 cytotoxicity, ATP luminescence; hit rate 28% among 1,200; shares compounds with IDE inh; inhibition, % at 5.59 µM; in the data active means inhibition above about 22%;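 further: 0% = vehicle wells and 100% = reference cytotoxic drug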
IDE FP artifact – counter-screen for IDE inhibitors: fluorescent artifacts; shares compounds with IDE inh; FP counterscreen for fluorescent artifacts, IDE probe project; IC50, µM; 30 tested, under 10 active; AID 588718; call rule not given here
Rpn11 confirm – confirmation of human proteasome Rpn11 inhibitors; hit rate 29% among 1,900; AID 602318; purified human 26S proteasome, Ub4-pepOG fluorescence polarization; proteasome pretreated with epoxomicin; inhibition, % at 20 µM; shares compounds with Rpn11 block
MMP-2 counter – blocks human MMP-2, flagging nonselective RPN11 hits. shares compounds with Rpn11 block. recombinant MMP-2, FRET peptide cleavage fluorescence. inhibition, % at 20 µM. hit rate 4% among 1,900. AID 602330;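 further: human MMP-2 activated beforehand with APMA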
Thrombin FP – blocks bovine thrombin, flagging nonselective RPN11 hits | shares compounds with Rpn11 block | bovine thrombin cleavage of Ub4-pepOG, fluorescence polarization | inhibition, % at 20 µM | hit rate 13% among 1,900;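 active means mean inhibition at least 40% at 20 µM, or signal 3 deviations below plate average, so some actives read negative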;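 further: plate controls were thrombin with DMSO for no effect and buffer wells lacking thrombin for full effect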
* marks the source's active call; other numbers are inactive results; / = no result shown. Rows were chosen to be rich in hits. Some 1.7% of all compounds tested hit in one or more screens of this group. Unless noted, no stated cut-off is given here; in the data, active means inhibition above about 40%; inactive means the rest.

SMILES | CSN inh | Rpn11 block | TPT1 inhibitor | IDE act | IDE inh | HNF4A DNA FP | IDE cell inh cf | HEK293 tox | others
CC(C)c1ncc(CO)n1Cc1c(Cl)cccc1Cl | 0 | 2 | / | / | / | 1 | / | /
Cc1cccc(Nc2cnn(C34CC5CC(CC(CC(=O)O)(C5)C3)C4)c(=O)c2Cl)c1 | 3 | 19 | 1 | -13 | 21* | 4 | 12 | 6
c1ccc2c(c1)[nH]c1c(N3CCN(C4CCCCC4)CC3)ncnc12 | 1 | 5 | 2 | -19 | 13 | 1 | / | /
COC(=O)C[C@H]1CC[C@H](NC(=O)Nc2ccccc2)[C@@H](CO)O1 | -3 | / | / | / | / | 3 | / | /
COC(=O)[C@]12CCCCC=C1N(Cc1ccco1)C(=O)[C@H](CC(=O)NCCC(C)C)C2 | -2 | / | / | / | / | -6 | / | /
Cc1ccc(-c2nnc(Nc3ccc4c(c3)OCO4)c3ccccc23)cc1S(=O)(=O)NCCO | -7 | -5 | 0 | 5 | 1 | 2 | / | /
C[C@@H]1CN([C@H](C)CO)C(=O)CCCn2nncc2CO[C@H]1CN(C)S(=O)(=O)c1ccc(C#N)cc1 | 10 | -4 | / | / | / | 0 | / | /
CNC(=S)N1CCN(c2nc(-c3ccc(Cl)cc3)cs2)CC1 | -1 | -6 | -3 | -13 | 18* | 3 | 8 | 23*
Oc1ccc(Cl)cc1C=Nc1ccc2c3c(cccc13)CC2 | 18 | / | 1 | -3 | 42* | 31 | 0 | 11
Cc1cc(C)cc(Nc2cnn(C34CC5CC(CC(CC(=O)O)(C5)C3)C4)c(=O)c2Cl)c1 | -3 | -1 | -2 | -31 | 32* | 3 | 18* | 12
CCn1c(COc2ccc(C)cc2)nnc1SCc1ccc(C#N)cc1 | 0 | -9 | -2 | 0 | 18* | 2 | 8 | 13
CC(=O)COc1ccc2cc(-c3ccccc3)c(=O)oc2c1 | -2 | 10 | 1 | -2 | -3 | 1 | / | /
Cc1[nH]n(-c2ccccc2)c(=S)c1C=NCCCN=Cc1c(C)[nH]n(-c2ccccc2)c1=S | -5 | 4 | -4 | -16 | 32* | 0 | 4 | 123*
O=C1NC[C@H](CCCCN2CCN(CCc3ccc(O)cc3)C(=O)C2=O)N(CCC2CCCCC2)C1=O | -1 | / | / | / | / | -4 | / | /
O=C(OCC(=O)N1CCCCCC1)c1cc(S(=O)(=O)N2CCOCC2)ccc1F | 0 | -4 | / | / | / | -2 | / | /
Cc1nc(-c2cccnc2)sc1C(=O)Nc1cccc(C(F)(F)F)c1 | 1 | -2 | -1 | -4 | 7 | 1 | / | / | IDE FP artifact=>55
NS(=O)(=O)c1ccc(N/C=C\C(=O)c2ccc3ccccc3c2)cc1 | 14 | 45* | 11 | 4 | 7 | -2 | / | / | Rpn11 confirm=67*;MMP-2 counter=38;Thrombin FP=-12
CCOC(=O)/C(C#N)=C/c1cc(C)n(-c2ccccc2)c1C | 0 | -1 | 4 | 4 | 3 | -1 | / | /
COCn1c(-c2ccc(OC)c(OC)c2)nc2ccccc21 | 3 | 6 | -5 | -5 | 12 | 3 | / | /
CC1(C)CC(=O)C/C(=N/NC(=O)c2ccc(-c3ccccc3)cc2)C1 | 14 | 30 | 7 | -11 | 18* | 19 | 14 | 5
O=C(/C=C/c1cccnc1)c1ccc(NC(=O)c2cccc(Br)c2)cc1 | 8 | 1 | -5 | -17 | 8 | 1 | / | /
CCn1c2ccccc2c2cc(NC(=O)COC(=O)c3ccccc3F)ccc21 | 6 | 2 | 2 | 3 | -7 | 0 | / | /
Oc1nc(Nc2ccc(Cl)cc2Cl)sc1/C=C1\C=Nc2ccccc21 | 9 | 56* | 11 | 0 | 12 | 12 | / | / | Rpn11 confirm=60*;MMP-2 counter=22;Thrombin FP=45*
Cc1cc(C)c[n+](C(C)C(=O)c2ccc(-c3ccccc3)cc2)c1 (stereo not given) | -7 | -6 | 3 | -25 | 17* | 5 | 13 | 71*
Nc1c2c(nc3ccn(-c4ccccc4)c(=O)c13)CCCCC2 | -1 | 0 | 0 | -8 | 18* | 2 | 19* | 15
SMILES | CSN inh | Rpn11 block | TPT1 inhibitor | IDE act | IDE inh | HNF4A DNA FP | IDE cell inh cf | HEK293 tox | others
CC(C)NC(=O)C1(C)CSCC(=O)N1CCOc1ccccc1 (stereo not given) | -1 | / | / | / | / | 2 | / | /
O=C(CCc1ccccc1)NC(c1cccs1)c1cc(Cl)c2cccnc2c1O (stereo not given) | 4 | 16 | / | -4 | / | 0 | / | /
CCc1cc(CNC(=O)C2CCC(=O)N(CCc3ccc(OC)cc3)C2)on1 (stereo not given) | -1 | 85* | 3 | 2 | 0 | 39* | / | / | Rpn11 confirm=-14;MMP-2 counter=-58;Thrombin FP=-12
NC(N)=NC(N)=Nc1cccc2ccccc12 | -3 | 3 | -5 | 8 | 17* | 1 | -2 | 13
COc1ccc(NC(=O)CSc2nnc(CN3CCOCC3)n2C)cc1Cl | 1 | 0 | -2 | -40 | 22* | -6 | 23* | 6 | IDE FP artifact=>55
CCN1C(=O)c2cccc3c(NS(=O)(=O)c4ccc(NC(C)=O)cc4)ccc1c23 | -4 | -2 | -2 | 0 | 2 | -5 | / | /
Cc1cccc(-c2nc(Nc3ccc(N4CCOCC4)cc3)c3ccccc3n2)c1 | -11 | 0 | 3 | 3 | -1 | 4 | / | /
Cc1ccsc1/C=C/C1=Cc2c(sc(NC(=O)CSc3n[nH]c(N)n3)c2C#N)C(C)(C)C1 | 32 | 17 | 23 | -13 | 2 | -2 | / | /
Cc1ccccc1Cn1c(CN2CCN(c3ccc(F)cc3)CC2)nc2c1c(=O)n(C)c(=O)n2C | / | / | 2 | / | 5 | / | / | /
O=c1[nH]c2cc(O)ccc2c2ccccc12 | -3 | -3 | / | / | / | 1 | / | /
Cc1ccc(N2CCN(CCc3nc4cc(NC(=O)c5ccco5)ccc4n3C)CC2)cc1 | -2 | -5 | -3 | -1 | 19* | 2 | 8 | 21
CCOC(=O)C1=C(CSc2nc(CC)c(C)cc2C#N)OC(N)=C(C#N)C1c1ccc(OC)cc1 (stereo not given) | 9 | 34 | 9 | -3 | 22* | 6 | 3 | 12
